pIC50: −log10 of the molar value. Blank lines part the entries; values can stand above or below the compound they belong to.
How the values were obtained:
CCRF-CEM = assay: Antiproliferative activity against human CEM cells; assay type: functional, cell-based
DU-145 = assay: Antiproliferative activity against human DU145 cells; assay type: functional, cell-based
MOLT-3 = assay: Antiproliferative activity against human Molt3 cells; assay type: functional, cell-based
Bel-7402 = assay: Antiproliferative activity against human Bel7402 cells; assay type: functional, cell-based
MCF7 = assay: Antiproliferative activity against human MCF7 cells; assay type: functional, cell-based
PC-3 = assay: Antiproliferative activity against human PC3 cells; assay type: functional, cell-based
[1] = Antiproliferative activity against human DND1 cells; assay type: functional, cell-based
Tubulin (Homo sapiens) [2] = target: T1, Tubulin (Homo sapiens) (UniProt P68371+Q9H4B7+P0DPH7+P68366+Q13509+Q71U36+P04350+Q3ZCM7+P07437+P68363+Q9BQE3+Q6PEY2+Q13885+Q9BVA1+Q9BUF5); assay: Inhibition of tubulin polymerization at 20 uM; assay type: protein-complex assay
Tubulin (Homo sapiens) [3] = target: T1, Tubulin (Homo sapiens); assay: Inhibition of tubulin polymerization; assay type: protein-complex assay
Summary of the method: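 Purified […] in reaction buffer with GTP and Mg²⁺ was incubated for assembly with or without test compound (1–5 uM), with vincristine or paclitaxel (20 uM) as controls. Assembly was read as OD at 340 nm every 2 min. Each point is the mean of two independent experiments.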

Compound: COc1ccc(C(=O)c2ccc3c(ccn3C)c2)c(OC)c1
pIC50 (CCRF-CEM): 6.99 | pIC50 (DU-145): 7.47 | pIC50 (MOLT-3): 7.62 | pIC50 (Bel-7402): 7.36 | pIC50 (MCF7): 7.07 | pIC50 (PC-3): 6.69 | pIC50 [1]: 6.93

Compound: COc1cc(C(=O)c2ccc3sccc3c2)cc(OC)c1OC
pIC50 (CCRF-CEM): 6.52

Compound: CC[C@]1(O)C[C@H]2CN(CCc3c([nH]c4ccccc34)[C@@](C(=O)OC)(c3cc4c(cc3OC)N(C=O)[C@H]3[C@@](O)(C(=O)OC)[C@H](OC(C)=O)[C@]5(CC)C=CCN6CC[C@]43[C@@H]65)C2)C1
inhibition (Tubulin (Homo sapiens) [2]): 87%

Compound: COc1cc(C(=O)c2ccc3[nH]ccc3c2)cc(OC)c1OC
pIC50 (CCRF-CEM): 6.65

Compound: COc1cc([C@@H]2c3cc4c(cc3C(O)[C@H]3COC(=O)[C@H]23)OCO4)cc(OC)c1OC (single isomer, unassigned) [PODOFILOX]
pIC50 [1]: 7.92

Compound: COc1ccc(C(=O)c2ccc3c(ccn3C)c2)cc1OC
pIC50 (CCRF-CEM): 5.77

Compound: COc1ccc(C(=O)c2ccc3c(ccn3C)c2)c(OC)n1
pIC50 (CCRF-CEM): 5.99

Compound: COc1cc(OC)cc(C(=O)c2ccc3c(ccn3C)c2)c1
pIC50 (CCRF-CEM): 5.77

Compound: COc1ccc(/C=C\c2cc(OC)c(OC)c(OC)c2)cc1O [COMBRETASTATIN A4]
pIC50 [1]: 8.60

Compound: COc1ccc(C(=O)c2ccc3c(ccn3C)c2)cc1
pIC50 (CCRF-CEM): 5.95

Compound: COc1cc(C(=O)c2ccc3occc3c2)cc(OC)c1OC
pIC50 (CCRF-CEM): 6.54

Compound: COc1ccc(OC)c(C(=O)c2ccc3c(ccn3C)c2)c1
pIC50 (CCRF-CEM): 5.63

The next lines start with results.

pIC50 (CCRF-CEM): 6.51
Compound: COc1cc(C(=O)c2cccc3ccn(C)c23)cc(OC)c1OC

pIC50 (CCRF-CEM): 7.25 | pIC50 (DU-145): 6.22 | pIC50 (MOLT-3): 7.70 | pIC50 (Bel-7402): 6.70 | pIC50 (MCF7): 7.05 | pIC50 (PC-3): 6.70
Compound: CCn1c2ccccc2c2cc(NS(=O)(=O)c3cc(OC)c(OC)c(OC)c3)ccc21
pIC50 [1]: 7.05

pIC50 (CCRF-CEM): 7.05 | pIC50 (DU-145): 7.41 | pIC50 (MOLT-3): 7.29 | pIC50 (Bel-7402): 7.05 | pIC50 (MCF7): 7.59 | pIC50 (PC-3): 6.99 | Activity (Tubulin (Homo sapiens) [3]): Dose-dependent effect
Compound: CCn1c2ccccc2c2cc(C(=O)c3cc(OC)c(OC)c(OC)c3)ccc21
pIC50 [1]: 7.68

pIC50 (CCRF-CEM): 7.24
Compound: CCn1c2ccccc2c2cc(NS(=O)(=O)c3ccc(OC)cc3OC)ccc21

pIC50 (CCRF-CEM): 7.23 | pIC50 (DU-145): 6.99 | pIC50 (MOLT-3): 7.42 | pIC50 (Bel-7402): 7.06 | pIC50 (MCF7): 7.36 | pIC50 (PC-3): 6.93
Compound: COc1cc(C(O)c2ccc3c(ccn3C)c2)cc(OC)c1OC (centres undefined)
pIC50 [1]: 7.23

pIC50 (CCRF-CEM): 7.52 | pIC50 (DU-145): 7.12 | pIC50 (MOLT-3): 7.74 | pIC50 (Bel-7402): 7.57 | pIC50 (MCF7): 7.62 | pIC50 (PC-3): 7.12
Compound: COc1cc(C(=O)c2ccc3ccn(C)c3c2)cc(OC)c1OC
pIC50 [1]: 7.57

pIC50 (CCRF-CEM): 6.26
Compound: CCn1c2ccccc2c2cc(C(=O)c3ccc(OC)nc3OC)ccc21

pIC50 (CCRF-CEM): 7.74 | pIC50 (DU-145): 7.59 | pIC50 (MOLT-3): 7.74 | pIC50 (Bel-7402): 7.68 | pIC50 (MCF7): 8.04 | pIC50 (PC-3): 7.60
Compound: COc1cc(C(=O)c2ccc3c(ccn3C)c2)cc(OC)c1OC
pIC50 [1]: 7.82

pIC50 (CCRF-CEM): 7.21
Compound: CCn1c2ccccc2c2cc(NS(=O)(=O)c3cc(OC)ccc3OC)ccc21

pIC50 (CCRF-CEM): 6.72
Compound: CCn1c2ccccc2c2cc(C(O)c3cc(OC)c(OC)c(OC)c3)ccc21 (centres undefined)
